Results published in ChEMBL document CHEMBL4342528, “Discovery of a First-in-Class Protein Arginine Methyltransferase 6 (PRMT6) Covalent Inhibitor” (J Med Chem, 2020).
Activity calls are given as the source filed them. The rule behind the calls is not given here.

Tests used:
[1] = target: DNA (cytosine-5)-methyltransferase 1 (Homo sapiens) (UniProt P26358); assay: Inhibition of DNMT1 (unknown origin) at 10 uM using double-stranded DNA substrate using [3H-SAM] incubated for 1 hr by scintillation proximity assay
How it was run: (§1)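 Panel of 33 methyltransferases (22 PKMTs, 3 DNMTs, 8 PRMTs), each tested at 10 and 50 μM compound. Activity was read as ³H-methyl transfer from ³H-SAM in a radiometric assay done as previously described.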

[2] = target: DNMT3B-DNMT3L complex (Homo sapiens) (UniProt Q9UBC3+Q9UJW3); assay: Inhibition of DNMT3B/3L (unknown origin) at 10 uM using un-biotinylated Poly(2'-deoxyinosinic-2'-deoxycytidylic acid) substrate using [3H-SAM] incubated for 1 hr by scintillation proximity assay; type: protein-complex assay; how it was run: as §1
[3] = target: T1, Protein arginine N-methyltransferase 6 (Homo sapiens, UniProt Q96LA8); assay: Inhibition of human PRMT6 pre-incubated for 1 to 30 mins using [3H]SAM as donor and [3H]methylated biotin-labeled peptide as substrate by scintillation proximity assay
[4] = target: T2, Histone-arginine methyltransferase CARM1 (Homo sapiens) (UniProt Q86X55); assay: Covalent binding affinity to human PRMT4 assessed as covalent adduct. formation at 300 uM pre-incubated for 1 hr by mass spectrometry
T2 sequence (whole entry): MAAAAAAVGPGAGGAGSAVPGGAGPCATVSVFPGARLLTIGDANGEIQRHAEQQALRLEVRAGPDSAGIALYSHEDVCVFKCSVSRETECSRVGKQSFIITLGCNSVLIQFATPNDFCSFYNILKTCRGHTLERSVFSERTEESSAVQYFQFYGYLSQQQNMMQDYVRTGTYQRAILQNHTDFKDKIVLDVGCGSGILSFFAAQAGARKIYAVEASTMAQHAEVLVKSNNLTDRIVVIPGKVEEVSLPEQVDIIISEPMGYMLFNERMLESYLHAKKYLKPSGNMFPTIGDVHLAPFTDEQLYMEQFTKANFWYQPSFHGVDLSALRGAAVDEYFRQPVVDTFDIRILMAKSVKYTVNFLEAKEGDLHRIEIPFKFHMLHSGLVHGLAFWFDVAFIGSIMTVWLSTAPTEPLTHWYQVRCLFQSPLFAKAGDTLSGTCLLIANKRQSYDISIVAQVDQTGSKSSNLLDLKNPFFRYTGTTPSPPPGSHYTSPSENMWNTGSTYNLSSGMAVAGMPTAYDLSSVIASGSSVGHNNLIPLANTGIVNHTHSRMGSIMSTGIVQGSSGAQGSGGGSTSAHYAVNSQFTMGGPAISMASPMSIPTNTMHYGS
How it was run: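 PRMT protein at 15 μM was incubated 1 h at room temperature with a 20-fold molar excess of inhibitor (300 μM). The reaction was quenched with 0.1% aqueous TFA, separated by HPLC (5–95% acetonitrile in water) and analysed by ESI time-of-flight LC/MS for protein–ligand adduct mass.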

Homo sapiens = species on record: Homo sapiens; assay: Inhibition of DNMT3A/3L (unknown origin) at 10 uM using un-biotinylated Poly(2'-deoxyinosinic-2'-deoxycytidylic acid) substrate using [3H-SAM] incubated for 1 hr by scintillation proximity assay; how it was run: as §1
[5] = target: Histone-lysine N-methyltransferase SUV39H1 (Homo sapiens) (UniProt O43463); assay: Inhibition of SUV39H1 (unknown origin) assessed as reduction in incorporation of [3H]-labeled methyl group into biotinylated substrate using [3H-SAM] at 10 uM incubated for 1 hr by scintillation proximity assay; how it was run: as §1
[6] = target: T1, Protein arginine N-methyltransferase 6; assay: Inhibition of human PRMT6 assessed as Kinact/Ki ratio pre-incubated for 1 to 30 mins using [3H]SAM as donor and [3H]methylated biotin-labeled peptide as substrate by scintillation proximity assay
Target sequence in this assay (Q96LA8 whole entry, looked up): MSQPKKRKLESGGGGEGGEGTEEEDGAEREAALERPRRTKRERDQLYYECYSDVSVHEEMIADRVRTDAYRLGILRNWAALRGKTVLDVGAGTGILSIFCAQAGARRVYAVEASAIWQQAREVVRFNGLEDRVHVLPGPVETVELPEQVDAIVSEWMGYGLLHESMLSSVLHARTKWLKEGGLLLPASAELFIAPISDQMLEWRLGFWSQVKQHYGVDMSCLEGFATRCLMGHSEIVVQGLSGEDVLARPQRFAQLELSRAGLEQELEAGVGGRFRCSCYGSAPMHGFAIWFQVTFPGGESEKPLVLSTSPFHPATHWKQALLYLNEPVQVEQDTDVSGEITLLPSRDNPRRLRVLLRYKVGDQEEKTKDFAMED

[7] = target: Protein arginine N-methyltransferase 8 (Homo sapiens, UniProt Q9NR22); assay: Inhibition of PRMT8 (unknown origin) assessed as reduction in incorporation of [3H]-labeled methyl group into biotinylated substrate using [3H-SAM] at 50 uM incubated for 1 hr by scintillation proximity assay relative to control; how it was run: as §1
[8] = target: Protein arginine N-methyltransferase 7 (Homo sapiens) (UniProt Q9NVM4); assay: Inhibition of PRMT7 (unknown origin) assessed as reduction in incorporation of [3H]-labeled methyl group into biotinylated substrate using [3H-SAM] at 10 uM incubated for 1 hr by scintillation proximity assay; how it was run: as §1
Protein arginine N-methyltransferase 7 (Homo sapiens), sequence (Q9NVM4 whole entry): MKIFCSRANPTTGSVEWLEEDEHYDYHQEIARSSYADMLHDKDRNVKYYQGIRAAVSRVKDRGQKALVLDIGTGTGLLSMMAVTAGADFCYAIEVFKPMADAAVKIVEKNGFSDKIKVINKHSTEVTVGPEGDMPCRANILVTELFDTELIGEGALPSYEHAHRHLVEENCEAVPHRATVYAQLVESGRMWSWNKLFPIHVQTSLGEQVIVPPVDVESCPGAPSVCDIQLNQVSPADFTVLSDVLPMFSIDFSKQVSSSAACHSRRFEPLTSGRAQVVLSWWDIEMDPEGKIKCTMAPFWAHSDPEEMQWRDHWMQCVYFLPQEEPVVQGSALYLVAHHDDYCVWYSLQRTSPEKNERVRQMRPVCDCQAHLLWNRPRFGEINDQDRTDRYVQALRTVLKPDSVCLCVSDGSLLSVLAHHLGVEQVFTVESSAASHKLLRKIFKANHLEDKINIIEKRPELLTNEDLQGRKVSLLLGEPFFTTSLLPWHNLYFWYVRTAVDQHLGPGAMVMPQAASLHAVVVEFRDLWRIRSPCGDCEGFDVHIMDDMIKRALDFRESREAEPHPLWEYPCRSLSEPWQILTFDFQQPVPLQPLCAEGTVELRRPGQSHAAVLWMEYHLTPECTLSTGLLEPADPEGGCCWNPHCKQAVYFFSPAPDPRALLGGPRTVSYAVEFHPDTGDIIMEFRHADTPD

[9] = target: T3, Histone-arginine methyltransferase CARM1 (Homo sapiens, UniProt Q86X55); assay: Inhibition of human PRMT4 using [3H]SAM as donor and [3H]methylated biotin-labeled peptide as substrate by scintillation proximity assay
T3 sequence (Q86X55 whole entry): T2 sequence (whole entry)
How it was run: (§2)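 Compound titrated into the reaction; 1 h enzyme–compound preincubation stated for PRMT6. Methylated peptide captured on streptavidin/scintillant-coated plates and counted (cpm). IC50 from concentration–response, triplicate, mean ± SD.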

[10] = target: Protein arginine N-methyltransferase 3 (Homo sapiens, UniProt O60678); assay: Inhibition of human PRMT3 using [3H]SAM as donor and [3H]methylated biotin-labeled peptide as substrate by scintillation proximity assay; how it was run: as §2
Protein arginine N-methyltransferase 3, sequence (O60678 whole entry): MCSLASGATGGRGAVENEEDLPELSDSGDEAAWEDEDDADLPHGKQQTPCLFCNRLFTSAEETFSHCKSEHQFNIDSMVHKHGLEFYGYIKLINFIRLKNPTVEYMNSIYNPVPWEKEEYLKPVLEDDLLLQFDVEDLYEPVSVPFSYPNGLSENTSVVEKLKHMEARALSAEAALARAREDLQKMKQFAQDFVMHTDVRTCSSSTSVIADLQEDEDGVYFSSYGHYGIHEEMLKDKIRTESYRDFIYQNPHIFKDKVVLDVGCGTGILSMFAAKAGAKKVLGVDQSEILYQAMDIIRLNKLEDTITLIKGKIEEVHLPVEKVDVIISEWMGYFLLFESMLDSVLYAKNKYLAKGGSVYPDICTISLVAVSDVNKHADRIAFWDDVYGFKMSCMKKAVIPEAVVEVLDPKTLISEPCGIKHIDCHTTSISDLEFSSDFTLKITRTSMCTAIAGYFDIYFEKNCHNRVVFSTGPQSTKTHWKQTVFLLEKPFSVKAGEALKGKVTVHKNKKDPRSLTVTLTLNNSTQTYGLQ

[11] = target: Protein arginine N-methyltransferase 7 (Homo sapiens) (UniProt Q9NVM4); assay: Inhibition of PRMT7 (unknown origin) at 50 uM assessed as reduction in incorporation of [3H]-labeled methyl group into biotinylated substrate using [3H-SAM] at 50 uM incubated for 1 hr by scintillation proximity assay relative to control; how it was run: as §1
[12] = target: Histone-lysine N-methyltransferase SUV39H2 (Homo sapiens) (UniProt Q9H5I1); assay: Inhibition of SUV39H2 (unknown origin) assessed as reduction in incorporation of [3H]-labeled methyl group into biotinylated substrate using [3H-SAM] at 10 uM incubated for 1 hr by scintillation proximity assay
Histone-lysine N-methyltransferase SUV39H2 (Homo sapiens), sequence (Q9H5I1 whole entry): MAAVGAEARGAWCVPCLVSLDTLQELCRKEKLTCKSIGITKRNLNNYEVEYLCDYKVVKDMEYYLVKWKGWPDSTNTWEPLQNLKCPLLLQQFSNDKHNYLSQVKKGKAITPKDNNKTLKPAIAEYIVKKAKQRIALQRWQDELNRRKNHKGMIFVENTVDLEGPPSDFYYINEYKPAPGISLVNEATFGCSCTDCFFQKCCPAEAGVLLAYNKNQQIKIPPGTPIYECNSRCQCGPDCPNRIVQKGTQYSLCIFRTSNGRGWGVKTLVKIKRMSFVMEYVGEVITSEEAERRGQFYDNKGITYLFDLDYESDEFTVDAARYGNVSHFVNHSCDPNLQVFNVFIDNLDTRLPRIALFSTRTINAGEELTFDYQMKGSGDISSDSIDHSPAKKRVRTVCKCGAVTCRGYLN

[13] = target: T1, Protein arginine N-methyltransferase 6; assay: Inhibition of human PRMT6 using [3H]SAM as donor and [3H]methylated biotin-labeled peptide as substrate by scintillation proximity assay; how it was run: as §2
Target sequence in this assay (Q96LA8 whole entry): as the sequence (Q96LA8 whole entry, looked up) above

[14] = target: Histone-lysine N-methyltransferase, H3 lysine-36 specific (Homo sapiens) (UniProt Q96L73); assay: Inhibition of NSD1 (unknown origin) at 10 uM using [3H-SAM] and nucleosome as substrate incubated for 1 hr by scintillation proximity assay; how it was run: as §1
Histone-lysine N-methyltransferase, H3 lysine-36 specific (Homo sapiens), sequence (Q96L73 whole entry): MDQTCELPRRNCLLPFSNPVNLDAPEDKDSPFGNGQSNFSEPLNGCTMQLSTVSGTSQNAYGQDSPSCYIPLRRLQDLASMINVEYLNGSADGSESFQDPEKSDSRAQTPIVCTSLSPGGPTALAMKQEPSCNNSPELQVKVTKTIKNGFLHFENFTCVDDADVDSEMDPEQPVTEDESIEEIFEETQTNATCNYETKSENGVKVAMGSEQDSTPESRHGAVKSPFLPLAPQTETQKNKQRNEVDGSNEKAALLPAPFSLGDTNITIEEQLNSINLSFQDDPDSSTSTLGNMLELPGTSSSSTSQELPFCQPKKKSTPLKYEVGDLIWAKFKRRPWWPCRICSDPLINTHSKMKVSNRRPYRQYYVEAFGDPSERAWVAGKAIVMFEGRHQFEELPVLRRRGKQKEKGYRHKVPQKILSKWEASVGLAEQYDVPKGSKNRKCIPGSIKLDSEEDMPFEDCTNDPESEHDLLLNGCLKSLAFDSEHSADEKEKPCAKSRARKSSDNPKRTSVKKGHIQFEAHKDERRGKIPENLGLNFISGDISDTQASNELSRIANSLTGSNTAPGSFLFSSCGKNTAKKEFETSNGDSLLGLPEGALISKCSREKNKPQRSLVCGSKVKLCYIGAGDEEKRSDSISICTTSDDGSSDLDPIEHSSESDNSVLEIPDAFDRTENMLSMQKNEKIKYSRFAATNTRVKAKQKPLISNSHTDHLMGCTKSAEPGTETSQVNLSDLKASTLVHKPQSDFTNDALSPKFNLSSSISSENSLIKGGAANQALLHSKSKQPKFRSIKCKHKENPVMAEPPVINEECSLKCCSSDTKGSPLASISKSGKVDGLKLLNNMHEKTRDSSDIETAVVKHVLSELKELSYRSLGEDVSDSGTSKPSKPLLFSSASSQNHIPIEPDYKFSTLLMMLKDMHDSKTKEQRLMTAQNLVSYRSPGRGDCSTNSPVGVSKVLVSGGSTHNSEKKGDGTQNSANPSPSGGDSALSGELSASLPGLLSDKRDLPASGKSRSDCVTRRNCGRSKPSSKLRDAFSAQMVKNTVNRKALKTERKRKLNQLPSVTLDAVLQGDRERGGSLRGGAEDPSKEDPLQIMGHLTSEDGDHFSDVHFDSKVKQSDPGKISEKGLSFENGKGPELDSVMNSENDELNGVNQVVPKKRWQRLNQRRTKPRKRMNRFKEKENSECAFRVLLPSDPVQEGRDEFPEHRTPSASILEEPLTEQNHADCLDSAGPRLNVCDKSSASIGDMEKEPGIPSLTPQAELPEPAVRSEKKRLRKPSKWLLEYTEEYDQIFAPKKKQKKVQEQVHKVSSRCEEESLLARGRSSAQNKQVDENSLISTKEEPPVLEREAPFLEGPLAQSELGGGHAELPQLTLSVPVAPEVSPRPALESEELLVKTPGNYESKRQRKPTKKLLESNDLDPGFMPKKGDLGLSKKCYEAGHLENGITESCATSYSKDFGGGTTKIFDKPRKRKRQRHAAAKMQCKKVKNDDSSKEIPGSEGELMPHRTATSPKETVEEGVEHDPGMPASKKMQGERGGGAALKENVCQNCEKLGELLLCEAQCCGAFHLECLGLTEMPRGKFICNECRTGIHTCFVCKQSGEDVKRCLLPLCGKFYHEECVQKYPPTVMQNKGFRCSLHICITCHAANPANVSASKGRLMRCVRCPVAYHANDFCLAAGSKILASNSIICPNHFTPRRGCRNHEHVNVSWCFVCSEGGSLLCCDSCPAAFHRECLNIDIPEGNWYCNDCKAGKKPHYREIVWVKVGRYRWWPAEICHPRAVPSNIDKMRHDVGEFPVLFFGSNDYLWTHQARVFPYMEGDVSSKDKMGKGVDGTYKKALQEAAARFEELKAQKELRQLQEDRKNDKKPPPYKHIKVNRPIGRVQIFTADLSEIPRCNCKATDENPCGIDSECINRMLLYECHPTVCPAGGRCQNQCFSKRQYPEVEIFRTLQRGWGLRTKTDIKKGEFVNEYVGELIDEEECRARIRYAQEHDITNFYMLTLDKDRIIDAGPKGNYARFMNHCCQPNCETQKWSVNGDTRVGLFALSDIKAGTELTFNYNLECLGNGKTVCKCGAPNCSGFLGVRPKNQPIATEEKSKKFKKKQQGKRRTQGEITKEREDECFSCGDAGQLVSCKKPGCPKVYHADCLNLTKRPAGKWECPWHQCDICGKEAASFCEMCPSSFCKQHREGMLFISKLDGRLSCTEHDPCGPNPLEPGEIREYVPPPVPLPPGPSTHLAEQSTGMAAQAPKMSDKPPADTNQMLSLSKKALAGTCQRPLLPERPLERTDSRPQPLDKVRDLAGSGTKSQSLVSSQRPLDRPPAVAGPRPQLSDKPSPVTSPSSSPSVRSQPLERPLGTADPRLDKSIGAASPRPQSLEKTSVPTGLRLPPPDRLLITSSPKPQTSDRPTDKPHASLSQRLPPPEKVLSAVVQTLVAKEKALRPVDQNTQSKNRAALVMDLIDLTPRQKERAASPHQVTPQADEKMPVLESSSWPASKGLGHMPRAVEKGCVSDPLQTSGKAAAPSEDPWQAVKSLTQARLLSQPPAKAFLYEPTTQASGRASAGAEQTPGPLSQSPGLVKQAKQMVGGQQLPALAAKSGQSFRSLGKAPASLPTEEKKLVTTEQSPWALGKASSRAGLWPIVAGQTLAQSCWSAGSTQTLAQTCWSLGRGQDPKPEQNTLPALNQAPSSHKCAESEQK

[15] = target: Histone-lysine N-methyltransferase 2A (Homo sapiens) (UniProt Q03164); assay: Inhibition of MLL1 (unknown origin) assessed as reduction in incorporation of [3H]-labeled methyl group into biotinylated substrate using [3H-SAM] at 10 uM incubated for 1 hr by scintillation proximity assay; how it was run: as §1
[16] = target: Histone-lysine N-methyltransferase KMT5B (Homo sapiens) (UniProt Q4FZB7); assay: Inhibition of SUV420H1 (unknown origin) assessed as reduction in incorporation of [3H]-labeled methyl group into biotinylated substrate using [3H-SAM] at 10 uM incubated for 1 hr by scintillation proximity assay
[17] = target: N-lysine methyltransferase SMYD2 (Homo sapiens) (UniProt Q9NRG4); assay: Inhibition of SMYD2 (unknown origin) assessed as reduction in incorporation of [3H]-labeled methyl group into biotinylated substrate using [3H-SAM] at 10 uM incubated for 1 hr by scintillation proximity assay; how it was run: as §1

C=CC(=O)Nc1cccc(-c2c[nH]cc2CN(C)CCN)c1
inhibition [1]: inactive | inhibition [2]: inactive | Ki [3]: 16 nM | Kinact [3]: 0.08 min⁻¹ | Activity [4]: inactive | inhibition (Homo sapiens): inactive | inhibition [5]: inactive | Ratio [6]: 8.3 ×10⁴ /M/s | inhibition [7]: > 50% | inhibition [8]: inactive | IC50 [9]: 480 nM | IC50 [10]: 3000 nM | inhibition [11]: > 50% | inhibition [12]: inactive | IC50 ([13]; read-out: IC50): 18 nM | IC50 ([13]; read-out: pIC50 (converted)): 15.8 nM | inhibition [14]: inactive | inhibition [15]: inactive | inhibition [16]: inactive | inhibition [17]: inactive
